# PMC5790683 (Journal of Pharmaceutical Analysis, 2013)
# Assays:
# [1] = Pharmacokinetic study in healthy male subjects after oral desmopressin; type: in vivo; details: human, plasma, 0.4 mg
# Method in brief: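 Healthy male volunteers (n=6), fasted 9 h, received a single oral 0.4 mg dose (2×0.2 mg tablets). Plasma was spun at 3200 rpm for 10 min, stored at −20±5 °C, spiked with IS, extracted and quantified by positive-ESI MRM UPLC–MS/MS (HSS T3 column, 40 °C; LLOQ 1.01 pg/mL). Non-compartmental analysis.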
# [2] = Processed sample stability; type: physicochemical; details: 45 h at 2-8 °C, UPLC-MS/MS, mean of n=6
# Method in brief: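 Processed-sample stability was tested at LQC and HQC in human plasma, six replicates per level: autosampler 48 h, wet extract 45 h, reinjection 24 h. Extracts were analysed by UPLC–MS/MS against a 9-point calibration of 1.01–200 pg/mL. Acceptance was accuracy within ±15% and precision ≤15% RSD.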
structure (smiles),measurement,setting,value
NC(=O)CC[C@@H]1NC(=O)[C@H](Cc2ccccc2)NC(=O)[C@H](Cc2ccc(O)cc2)NC(=O)CCSSC[C@@H](C(=O)N2CCC[C@H]2C(=O)N[C@H](CCCN=C(N)N)C(=O)NCC(N)=O)NC(=O)[C@H](CC(N)=O)NC1=O [desmopressin],AUC(0-inf),[1],0.157 ± 0.051 ng·h/mL
same,AUC(0-t),[1],0.149 ± 0.046 ng·h/mL
same,Cmax,[1],0.035 ± 0.0081 ng/mL
same,Tmax,[1],1.4 ± 0.48 h
same,half-life,[1],3.48 ± 0.5 h
same,level at 1.25 h,[1],0.0361 ng/mL
same,"Accuracy/stability (%), Process (wet extract)",[2]; spiked 3.05 pg/mL (LQC),94.84%
same,"Accuracy/stability (%), Process (wet extract)",[2]; spiked 156.23 pg/mL (HQC),99.20%
